Results taken from ChEMBL document CHEMBL1122079, “Tryptophan analogues. 1. Synthesis and antihypertensive activity of positional isomers” (1982).

Legend:
Rattus norvegicus [1] = assay: Antihypertensive activity in renal hypertensive rats 6 hr after oral administration (10 mg/Kg); type: functional
Procedure, shortened: (§1)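 Renal hypertensive rats (5 or 10 per group), 10 mg/kg given orally. Systolic pressure measured indirectly by tail occluding cuff with pulse sensor, once before dosing as control and again at 1, 2, 4, 6 and 8 h. Values are changes in mean systolic pressure from control (mmHg). Significance of control vs posttreatment assessed by Wilcoxon's signed rank test (p < 0.05).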

Rattus norvegicus [2] = assay: Antihypertensive activity in renal hypertensive rats 1 hr after oral administration (10 mg/Kg); type: functional; procedure, shortened: as §1
Felis catus [3] = assay: Control blood pressure in normotensive anesthetized cat at dose 10 mg/Kg iv
Felis catus [4] = assay: Change in blood pressure in normotensive anesthetized cat.; type: functional
Procedure, shortened: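 Normotensive cats of either sex (2-4 kg) anesthetized with α-chloralose (80 mg/kg iv). Trachea, femoral artery and jugular vein cannulated. Compound given iv at 10 mg/kg, with 1 mg/kg iv used in one case. Mean blood pressure recorded by pressure transducer before and 30 min after dosing, reported as decrease in mmHg.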

Rattus norvegicus [5] = assay: Antihypertensive activity in renal hypertensive rats 2 hr after oral administration (10 mg/Kg); type: functional; procedure, shortened: as §1
Rattus norvegicus [6] = assay: Antihypertensive activity in renal hypertensive rats 4 hr after oral administration (10 mg/Kg); type: functional; procedure, shortened: as §1
Rattus norvegicus [7] = assay: Antihypertensive activity in renal hypertensive rats 8 hr after oral administration (10 mg/Kg); type: functional; procedure, shortened: as §1

SMILES | BP (Rattus norvegicus [1]) [mmHg] | BP (Rattus norvegicus [2]) [mmHg] | control BP (Felis catus [3]) [mmHg] | BP (Felis catus [4]) [mmHg] | BP (Rattus norvegicus [5]) [mmHg] | BP (Rattus norvegicus [6]) [mmHg] | BP (Rattus norvegicus [7]) [mmHg]
CCOC(=O)CC(c1nnn[nH]1)c1c[nH]c2cc(OC)c(OC)cc12 (configuration not stated) | -25 | -11 | 164 | -6 | -15 | -20 | -14
NCC(CC(=O)O)c1c[nH]c2ccccc12 (configuration not stated) | -14 | -11 | 152 | -11 | -3 | -3 | 1
COC(=O)C(N)Cc1c[nH]c2ccc(OC)cc12 (configuration not stated) | 4 | -7 | 136 | -12 | 4 | -8 | -1
COC(=O)C(CN)c1c[nH]c2cc(OC)c(OC)cc12.Cl (configuration not stated) | -7 | -15 | 160 | -16 | -2 | -4 | -2
COC(=O)C(CN)c1c[nH]c2ccccc12.Cl (configuration not stated) | -6 | -7 | 156 | -53 | -9 | -9 | -7
NCC(C(=O)O)c1c[nH]c2ccccc12 (configuration not stated) | -13 | -6 | 153 | -10 | -8 | -10 | -8
COC(=O)C(CN)c1c[nH]c2cc(Cl)ccc12.Cl (configuration not stated) | -15 | -14 | 140 | -7 | -23 | -17 | -7
COc1ccc2[nH]cc(C(CNC(C)=O)C(=O)O)c2c1 (configuration not stated) | -28 | -16 | 154 | -14 | -18 | -24 | -8
CCOC(=O)CC(c1nnn[nH]1)c1c[nH]c2ccccc12 (configuration not stated) | -22 | -4 | 168 | 2 | -22 | -27 | -7
COC(=O)C(CN)c1c[nH]c2ccc(O)cc12.Cl (configuration not stated) | 0 | 7 | 135 | -85 | 1 | 4 | 7
CCOC(=O)CC(c1nnn[nH]1)c1c[nH]c2ccc(OC)cc12 (configuration not stated) | -16 | -16 | 136 | -11 | -21 | -25 | -11
NCC(c1nnn[nH]1)c1c[nH]c2ccccc12 (configuration not stated) | 5 | 8 | 155 | -5 | 1 | 8 | 2
COC(=O)C(CN)c1cn(C)c2ccc(OC)cc12.Cl (configuration not stated) | 1 | -5 | 165 | 20 | -6 | 3 | 7
CCCOc1ccc2[nH]cc(C(CN)C(=O)OC)c2c1.Cl (configuration not stated) | 9 | -6 | 150 |  | 6 | 8 | 5
CCOC(=O)C(CNC(C)=O)c1cn(C(=O)OCC)c2ccccc12 (configuration not stated) | -22 | -3 | 135 | -49 | -3 | -18 | -18
CCOC(=O)C(CN)c1c[nH]c2ccc(Br)cc12.Cl (configuration not stated) | -3 | -3 | 143 | -18 | -7 | -2 | 1
CCOC(=O)NCC(c1nnn[nH]1)c1c[nH]c2ccc(OC)cc12 (configuration not stated) | 2 | -2 | 160 | 5 | 2 | 0 | 0
COC(=O)C(CN)c1c[nH]c2cccc(Cl)c12.Cl (configuration not stated) | -9 | -7 | 131 | -10 | -9 | -20 | -8

SMILES | BP (Rattus norvegicus [1]) [mmHg] | BP (Rattus norvegicus [2]) [mmHg] | control BP (Felis catus [3]) [mmHg] | BP (Felis catus [4]) [mmHg] | BP (Rattus norvegicus [5]) [mmHg] | BP (Rattus norvegicus [6]) [mmHg] | BP (Rattus norvegicus [7]) [mmHg]
COC(=O)C(CN)c1c[nH]c2ccc(Br)cc12.Cl (configuration not stated) | 8 | -6 | 125 | -35 | -10 | 6 | 7
NCC(C(=O)O)c1c[nH]c2ccc(F)cc12 (configuration not stated) | -15 | -19 | 180 | -25 | -26 | -27 | 0
CCOC(=O)CC(CNC(C)=O)c1c[nH]c2ccccc12 (configuration not stated) | -6 | -8 | 169 | -21 | -11 | -7 | -2
COC(=O)CC(CN)c1c[nH]c2ccccc12 (configuration not stated) | -7 | -1 | 184 | -4 | -11 | 2 | -1
CCOC(=O)C(CNC(C)=O)c1cn(C(=O)OCC)c2cccc(Cl)c12 (configuration not stated) | 0 | -8 | 183 | 11 | -1 | 3 | 2
COC(=O)C(CN)c1c[nH]c2ccc(OC)cc12.Cl (configuration not stated) [INDORENATE HYDROCHLORIDE] | -10 | -85 | 162 | -82 | -71 | -38 | 2
CCOC(=O)CC(c1nnn[nH]1)c1c[nH]c2cc(Cl)ccc12 (configuration not stated) | -17 | -5 | 175 | -20 | 2 | -4 | -11
COc1ccc2[nH]cc(C(CN)c3nnn[nH]3)c2c1 (configuration not stated) | 3 | -2 | 167 | -4 | 5 | -2 | 13
COC(=O)CC(CN)c1c[nH]c2cc(Cl)ccc12 (configuration not stated) | -11 | 2 | 158 | -10 | -4 | -3 | -6
COC(=O)C(CN(C)C)c1c[nH]c2ccccc12 (configuration not stated) | 11 | -2 | 145 | -35 | 0 | 2 | 1
N[C@@H](Cc1c[nH]c2ccccc12)C(=O)O [TRYPTOPHAN] | -4 | -12 | 165 | -22 | -9 | -15 | 0
COC(=O)C(CN)c1c(C)[nH]c2ccc(OC)cc12.Cl (configuration not stated) | -8 | 2 | 164 | 1 | -2 | -8 | -3
CCOC(=O)C(CNC(C)=O)c1cn(C(=O)OCC)c2ccc(OC)cc12 (configuration not stated) | -20 | -15 | 195 | 0 | -12 | -21 | -14
CCOC(=O)CC(c1nnn[nH]1)c1c[nH]c2cccc(Cl)c12 (configuration not stated) | -2 | -4 | 135 | -35 | -12 | -5 | 4
NCC(C(=O)O)c1c[nH]c2cc(Cl)ccc12 (configuration not stated) | -14 | -4 | 179 | -2 | -5 | -6 | -9
NC(Cc1c[nH]c2ccc(O)cc12)C(=O)O (configuration not stated) | 6 | -9 | 162 | -24 | -5 | 0 | -1
COC(=O)C(c1c[nH]c2ccc(OC)cc12)C(C)N (configuration not stated) | 3 | -6 |  |  | -3 | -3 | 2
COc1ccc2[nH]cc(C(CN)CO)c2c1.O=C(O)C(=O)O (configuration not stated) | -8 | -13 |  |  | -15 | 4 | 0
